Source: PMC8841436 (Clinical and Translational Science, 2021)

What was measured:
[1] = Urine pharmacokinetics, 60 mg cohort part A; assay type: in vivo, human
[2] = system: healthy volunteers; assay: Phase 1 safety and tolerability; assay type: in vivo, human; settings: for Diarrhea, participants with adverse event / Headache, participants with adverse event: part B MAD
[3] = Plasma pharmacokinetics, part B; settings: human, in vivo, n = 8
[4] = system: experimental autoimmune encephalomyelitis; assay: Experimental autoimmune encephalomyelitis; assay type: in vivo; settings: EAE mouse model; unpublished data
[5] = Plasma pharmacokinetics, part A; assay type: in vivo, human; settings: for half-life / Tmax / AUC(0-inf) / AUC(0-t) / Cmax: human, in vivo
[6] = system: lymphocyte subpopulations (T/B/NK/monocyte counts); assay: Flow cytometry analysis of immune cell subsets in whole blood, part B; assay type: in vivo, human
Summary of the method: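 Healthy volunteers got oral liquid test compound (7.5, 15, 30, 60 or 90 mg) or matching placebo once daily for 10 days, fasted. Whole blood was drawn predose on days 1, 4 and 10. Flow cytometry counted T, B, NK and monocytes with CD3, CD4, CD8, CD14, CD19 and CD16/56 antibodies. Naïve (CD19+ CD27-) and memory (CD19+ CD27+) B cells were also counted. Error bars are SD.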

[7] = Plasma protein binding by equilibrium dialysis; assay type: in vitro ADME; settings: human
[8] = 7.5 mg q.d. 10 days, 8 participants
[9] = 15 mg q.d. 10 days, 8 participants
[10] = 30 mg q.d. 10 days, 8 participants
[11] = 60 mg q.d. 10 days, 8 participants
[12] = 90 mg q.d. 10 days, 8 participants
[13] = all tolebrutinib doses, 40 participants

CL renal ([1]; human, urine, po, 60 mg): ~5 mL/min
total mean amount recovered unchanged in urine ([1]; single oral 60 mg, fasted, after 12 h): 4.2 µg
AUC ([3]; 7.5 mg, AUC0‐24, MAD 7.5 mg q.d., Day 1, mean): 2.12 ng·h/mL
AUC ([3]; 7.5 mg, AUC0‐24, MAD 7.5 mg q.d., Day 10, mean): 3.07 ng·h/mL
Cmax ([3]; 7.5 mg, MAD 7.5 mg q.d., Day 1, mean): 1.17 ng/mL
Cmax ([3]; 7.5 mg, MAD 7.5 mg q.d., Day 10, mean): 1.32 ng/mL
Tmax ([3]; 7.5 mg, MAD 7.5 mg q.d., Day 1, median (min – max)): 1 h
Tmax ([3]; 7.5 mg, MAD 7.5 mg q.d., Day 10, median (min – max)): 1 h
half-life ([3]; 7.5 mg, t 1/2, MAD 7.5 mg q.d., Day 1, mean): 1.45 h
half-life ([3]; 7.5 mg, t 1/2, MAD 7.5 mg q.d., Day 10, mean): 1.57 h
AUC ([3]; 15 mg, AUC0‐24, MAD 15 mg q.d., Day 1, mean): 3.82 ng·h/mL
AUC ([3]; 15 mg, AUC0‐24, MAD 15 mg q.d., Day 10, mean): 5.85 ng·h/mL
Cmax ([3]; 15 mg, MAD 15 mg q.d., Day 1, mean): 1.96 ng/mL
Cmax ([3]; 15 mg, MAD 15 mg q.d., Day 10, mean): 2.51 ng/mL
Tmax ([3]; 15 mg, MAD 15 mg q.d., Day 1, median (min – max)): 1 h
Tmax ([3]; 15 mg, MAD 15 mg q.d., Day 10, median (min – max)): 1 h
half-life ([3]; 15 mg, t 1/2, MAD 15 mg q.d., Day 1, mean): 1.4 h
half-life ([3]; 15 mg, t 1/2, MAD 15 mg q.d., Day 10, mean): 1.68 h
AUC ([3]; 30 mg, AUC0‐24, MAD 30 mg q.d., Day 1, mean): 9.67 ng·h/mL
AUC ([3]; 30 mg, AUC0‐24, MAD 30 mg q.d., Day 10, mean): 14.9 ng·h/mL
Cmax ([3]; 30 mg, MAD 30 mg q.d., Day 1, mean): 6.25 ng/mL
Cmax ([3]; 30 mg, MAD 30 mg q.d., Day 10, mean): 7.46 ng/mL
Tmax ([3]; 30 mg, MAD 30 mg q.d., Day 1, median (min – max)): 0.75 h
Tmax ([3]; 30 mg, MAD 30 mg q.d., Day 10, median (min – max)): 1 h
half-life ([3]; 30 mg, t 1/2, MAD 30 mg q.d., Day 1, mean): 1.6 h
half-life ([3]; 30 mg, t 1/2, MAD 30 mg q.d., Day 10, mean): 2.02 h
AUC ([3]; 60 mg, AUC0‐24, MAD 60 mg q.d., Day 1, mean): 24.3 ng·h/mL
AUC ([3]; 60 mg, AUC0‐24, MAD 60 mg q.d., Day 10, mean): 18.2 ng·h/mL
Cmax ([3]; 60 mg, MAD 60 mg q.d., Day 1, mean): 8.47 ng/mL
Cmax ([3]; 60 mg, MAD 60 mg q.d., Day 10, mean): 6.69 ng/mL
Tmax ([3]; 60 mg, MAD 60 mg q.d., Day 1, median (min – max)): 1.25 h
Tmax ([3]; 60 mg, MAD 60 mg q.d., Day 10, median (min – max)): 1.5 h
half-life ([3]; 60 mg, t 1/2, MAD 60 mg q.d., Day 1, mean): 1.98 h
half-life ([3]; 60 mg, t 1/2, MAD 60 mg q.d., Day 10, mean): 2.37 h
AUC ([3]; 90 mg, AUC0‐24, MAD 90 mg q.d., Day 1, mean): 35.5 ng·h/mL
AUC ([3]; 90 mg, AUC0‐24, MAD 90 mg q.d., Day 10, mean): 56.6 ng·h/mL
Cmax ([3]; 90 mg, MAD 90 mg q.d., Day 1, mean): 19.3 ng/mL
Cmax ([3]; 90 mg, MAD 90 mg q.d., Day 10, mean): 21.7 ng/mL
Tmax ([3]; 90 mg, MAD 90 mg q.d., Day 1, median (min – max)): 1 h
Tmax ([3]; 90 mg, MAD 90 mg q.d., Day 10, median (min – max)): 1.5 h
half-life ([3]; 90 mg, t 1/2, MAD 90 mg q.d., Day 1, mean): 2.1 h
half-life ([3]; 90 mg, t 1/2, MAD 90 mg q.d., Day 10, mean): 2.83 h
half‐life (mean) ([5]; after oral administration, fasting, across doses): 1.5 to 2 h
Dose proportionality of exposure ([5]; dose levels between 15 and 60 mg): approximately dose proportional
half-life ([5]; half‐life, plasma, as summarised in CSF section): 1.5 to 2 h
Tmax ([5]; po): ~1 h
AUC(0-inf) ([5]; po, 5 mg): 1.39 ng·h/mL
AUC(0-t) ([5]; po, 5 mg): 0.57 ng·h/mL
Cmax ([5]; po, 5 mg): 0.369 ng/mL
Tmax ([5]; po, 5 mg): 1 h
half-life ([5]; po, 5 mg, t 1/2, SAD, single oral 5 mg, fasting, mean, n = 6): 1.92 h
AUC(0-inf) ([5]; po, 15 mg): 4.06 ng·h/mL
AUC(0-t) ([5]; po, 15 mg): 3.67 ng·h/mL
Cmax ([5]; po, 15 mg): 1.97 ng/mL
Tmax ([5]; po, 15 mg): 1 h
half-life ([5]; po, 15 mg, t 1/2, SAD, single oral 15 mg, fasting, mean, n = 6): 1.39 h
AUC(0-inf) ([5]; po, 30 mg): 6.46 ng·h/mL
AUC(0-t) ([5]; po, 30 mg): 6.04 ng·h/mL
Cmax ([5]; po, 30 mg): 3.12 ng/mL
Tmax ([5]; po, 30 mg): 1 h
half-life ([5]; po, 30 mg, t 1/2, SAD, single oral 30 mg, fasting, mean, n = 6): 1.47 h
AUC(0-inf) ([5]; po, 60 mg): 15.9 ng·h/mL
AUC(0-t) ([5]; po, 60 mg): 15.6 ng·h/mL
Cmax ([5]; po, 60 mg): 6.89 ng/mL
Tmax ([5]; po, 60 mg): 1.5 h
half-life ([5]; po, 60 mg, t 1/2, SAD, single oral 60 mg, fasting, mean, n = 6): 1.67 h
AUC(0-inf) ([5]; po, 120 mg): 62.6 ng·h/mL
AUC(0-t) ([5]; po, 120 mg): 61.6 ng·h/mL
Cmax ([5]; po, 120 mg): 32.3 ng/mL
Tmax ([5]; po, 120 mg): 1 h
half-life ([5]; po, 120 mg, t 1/2, SAD, single oral 120 mg, fasting, mean, n = 6): 2.18 h
Dose proportionality of Cmax and AUC (power model) ([5]; single doses 5 to 120 mg): more than dose proportional
fraction unbound [7]: ~0.065
SMILES: C=CC(=O)N1CCC[C@@H](n2c(=O)n(-c3ccc(Oc4ccccc4)cc3)c3c(N)nccc32)C1 [tolebrutinib]
Serious treatment-emergent adverse events ([2]; part A (SAD)): no serious treatment‐emergent adverse events
Tolerability ([2]; part A (SAD), single doses 5-120 mg): well‐tolerated
Severity of treatment-related TEAEs ([2]; part B (MAD), all combined dose groups): mild
Diarrhea, participants with adverse event [2, 8]: 1
Headache, participants with adverse event [2, 8]: 2
Diarrhea, participants with adverse event [2, 9]: 1
Headache, participants with adverse event [2, 9]: 1
Diarrhea, participants with adverse event [2, 10]: 2
Headache, participants with adverse event [2, 10]: 1
Diarrhea, participants with adverse event [2, 11]: 0
Headache, participants with adverse event [2, 11]: 0
Diarrhea, participants with adverse event [2, 12]: 5
Headache, participants with adverse event [2, 12]: 0
Diarrhea, participants with adverse event [2, 13]: 9
Headache, participants with adverse event [2, 13]: 4
Protection from disease induction [4]: dose‐dependent protection
circulating total B cell levels (both naïve and memory B cells) ([6]; day 4 and day 10, all part B cohorts): Elevated
B cell depletion ([6]; part B MAD): did not result in B cell depletion
other immune cell populations: T cells (total CD3, CD4, CD8), monocytes, NK ([6]; part B MAD): No changes
